Results: ChEMBL document CHEMBL2384952, “Synthesis, antifungal and cytotoxic activities of 2-aryl-3-((piperidin-1-yl)ethyl)thiazolidinones” (Eur J Med Chem, 2013)
Values after ≈ are worked out from the molar mass of the structure shown.

Assays:
Papiliotrema laurentii = assay: Antifungal activity against Cryptococcus laurentii after 48 hrs by CLSI M27A3 broth microdilution method; assay type: functional
Outline: (§1)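 Yeasts were kept on Sabouraud dextrose agar and subcultured at 35 °C for at least 2 days. They were suspended in saline to McFarland 0.5 and diluted in RPMI. Ten successive dilutions were made from a 1.6 mg/mL DMSO stock per CLSI broth microdilution, then incubated at 37 °C for 48 h. Growth was read visually against a growth-control well, and MIC is the lowest concentration inhibiting growth.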

Candida albicans = assay: Antifungal activity against Candida albicans after 48 hrs by CLSI M27A3 broth microdilution method; assay type: functional; outline: as §1
Vero [1] = assay: Cytotoxicity against African green monkey Vero cells at 1575 ug/mL by neutral red dye uptake assay relative to control; assay type: cell-based; settings: chlorocebus sabaeus
Outline: (§2)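 Vero cells (over 99% viable by trypan blue exclusion) were exposed to serial compound dilutions in E-MEM, with fresh E-MEM as negative control, for 72 h at 37 °C, 5% CO2. Cells were then given 3.3 mg/L neutral red for 2 h, and the dye was extracted with 50% ethanol/1% acetic acid. A540 was read, and viability was calculated as treated/control absorbance × 100.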

[2] = test system: Meyerozyma guilliermondii; assay: Antifungal activity against Candida guilliermondii after 48 hrs by CLSI M27A3 broth microdilution method; assay type: functional; outline: as §1
Vero [3] = assay: Cytotoxicity against African green monkey Vero cells at 394 ug/mL by neutral red dye uptake assay relative to control; assay type: cell-based; settings: chlorocebus sabaeus; outline: as §2
Vero [4] = assay: Cytotoxicity against African green monkey Vero cells at 197 ug/mL by neutral red dye uptake assay relative to control; assay type: cell-based; settings: chlorocebus sabaeus; outline: as §2
Candida parapsilosis = assay: Antifungal activity against Candida parapsilosis after 48 hrs by CLSI M27A3 broth microdilution method; assay type: functional; settings: Lodderomyces parapsilosis; outline: as §1
Vero [5] = assay: Cytotoxicity against African green monkey Vero cells at 12.3 ug/mL by neutral red dye uptake assay relative to control; assay type: cell-based; settings: chlorocebus sabaeus; outline: as §2
Vero [6] = assay: Cytotoxicity against African green monkey Vero cells at 3150 ug/mL by neutral red dye uptake assay relative to control; assay type: cell-based; settings: chlorocebus sabaeus; outline: as §2
Geotrichum = assay: Antifungal activity against Geotrichum species after 48 hrs by CLSI M27A3 broth microdilution method; assay type: functional; outline: as §1
Vero [7] = assay: Cytotoxicity against African green monkey Vero cells at 25 ug/mL by neutral red dye uptake assay relative to control; assay type: cell-based; settings: chlorocebus sabaeus; outline: as §2
Vero [8] = assay: Cytotoxicity against African green monkey Vero cells at 49 ug/mL by neutral red dye uptake assay relative to control; assay type: cell-based; settings: chlorocebus sabaeus; outline: as §2
Vero [9] = assay: Cytotoxicity against African green monkey Vero cells at 787 ug/mL by neutral red dye uptake assay relative to control; assay type: cell-based; settings: chlorocebus sabaeus; outline: as §2
Rhodotorula [10] = assay: Antifungal activity against Rhodotorula species after 48 hrs by CLSI M27A3 broth microdilution method; assay type: functional; outline: as §1
Trichosporon asahii = assay: Antifungal activity against Trichosporon asahii after 48 hrs by CLSI M27A3 broth microdilution method; assay type: functional; outline: as §1
Vero [11] = assay: Cytotoxicity against African green monkey Vero cells at 98 ug/mL by neutral red dye uptake assay relative to control; assay type: cell-based; settings: chlorocebus sabaeus; outline: as §2
Rhodotorula [12] = assay: Ratio of fluconazole MFC to compound MFC for Rhodotorula species; assay type: functional
Rhodotorula [13] = assay: Ratio of fluconazole MIC to compound MIC for Rhodotorula species; assay type: functional

Row | MIC (Papiliotrema laurentii) [µg/mL] | MIC (Candida albicans) [µg/mL] | MIC [2] [µg/mL] | MIC (Candida parapsilosis) [µg/mL] | MIC (Geotrichum) [µg/mL] | MIC (Rhodotorula [10]) [µg/mL] | Structure (SMILES) | MFC (Papiliotrema laurentii) [µg/mL] | MFC (Candida albicans) [µg/mL] | Cell viability (Vero [1]) [%] | MFC [2] [µg/mL] | Cell viability (Vero [3]) [%] | Cell viability (Vero [4]) [%] | MFC (Candida parapsilosis) [µg/mL] | Cell viability (Vero [5]) [%] | Cell viability (Vero [6]) [%] | MFC (Geotrichum) [µg/mL] | Cell viability (Vero [7]) [%] | Cell viability (Vero [8]) [%] | Cell viability (Vero [9]) [%] | MFC (Rhodotorula [10]) [µg/mL] | other results
1 | 100 (≈ 324 µM) | 100 (≈ 324 µM) | 133 (≈ 431 µM) | 100 (≈ 324 µM) | > 400 | 36 (≈ 117 µM) | O=C1CSC(c2ccccc2F)N1CCN1CCCCC1 (stereo unspecified) | 100 (≈ 324 µM) | 100 (≈ 324 µM) | 10 | 133 (≈ 431 µM) | 45 | 65 | 100 (≈ 324 µM) | 100 | 10 | > 400 | 100 | 95 | 10 | 36 (≈ 117 µM) | MFC (Trichosporon asahii): > 400 µg/mL; MIC (Trichosporon asahii): > 400 µg/mL; Cell viability (Vero [11]): 82%
2 | 100 (≈ 298 µM) | 50 (≈ 149 µM) | 100 (≈ 298 µM) | 100 (≈ 298 µM) | 100 (≈ 298 µM) | 16.5 (≈ 49.2 µM) | O=C1CSC(c2cccc([N+](=O)[O-])c2)N1CCN1CCCCC1 (stereo unspecified) | 100 (≈ 298 µM) | 50 (≈ 149 µM) | 7 | 100 (≈ 298 µM) | 60 | 75 | 100 (≈ 298 µM) | 100 | 2 | 100 (≈ 298 µM) | 100 | 100 | 15 | 16.5 (≈ 49.2 µM) | Ratio (Rhodotorula [12]): 1.6; Ratio (Rhodotorula [13]): 1.6; MFC (Trichosporon asahii): > 400 µg/mL; MIC (Trichosporon asahii): > 400 µg/mL; Cell viability (Vero [11]): 94%
3 | 100 (≈ 324 µM) | 150 (≈ 486 µM) | 100 (≈ 324 µM) | 100 (≈ 324 µM) | > 400 | 33.5 (≈ 109 µM) | O=C1CSC(c2cccc(F)c2)N1CCN1CCCCC1 (stereo unspecified) | 100 (≈ 324 µM) | 150 (≈ 486 µM) | 17 | 100 (≈ 324 µM) | 60 | 84 | 100 (≈ 324 µM) | 100 | 13 | > 400 | 100 | 97 | 27 | 33.5 (≈ 109 µM) | MFC (Trichosporon asahii): > 400 µg/mL; MIC (Trichosporon asahii): > 400 µg/mL; Cell viability (Vero [11]): 92%
4 | 100 (≈ 312 µM) | 100 (≈ 312 µM) | 100 (≈ 312 µM) | 100 (≈ 312 µM) | 41.5 (≈ 130 µM) | 16.5 (≈ 51.5 µM) | COc1ccccc1C1SCC(=O)N1CCN1CCCCC1 (stereo unspecified) | 100 (≈ 312 µM) | 100 (≈ 312 µM) | 17 | 100 (≈ 312 µM) | 67 | 72 | 100 (≈ 312 µM) | 100 | 5 | 41.5 (≈ 130 µM) | 100 | 100 | 30 | 16.5 (≈ 51.5 µM) | Ratio (Rhodotorula [12]): 1.6; Ratio (Rhodotorula [13]): 1.6; MFC (Trichosporon asahii): 50 µg/mL (≈ 156 µM); MIC (Trichosporon asahii): 50 µg/mL (≈ 156 µM); Cell viability (Vero [11]): 100%
